From ChEMBL document CHEMBL4334549, “Functionalized Naphthalimide-4-aminoquinoline Conjugates as Promising Antiplasmodials, with Mechanistic Insights” (ACS Med Chem Lett, 2020)
Calls of active or inactive are those of the source. The calls are words filed in the database; no cut-off is given here.

How the values were obtained:
Vero = assay: Cytotoxicity against African green monkey Vero cells measured after 24 hrs by resazurin dye based fluorescence assay; assay type: cell-based; details: Chlorocebus sabaeus
[1] = Selectivity index, ratio of IC50 for African green monkey Vero cells to IC50 for D-sorbitol synchronized ring stage of chloroquine-resistant Plasmodium falciparum W2; assay type: toxicity; details: read-out: Ratio IC50
Plasmodium falciparum [2] = assay: Antiplasmodial activity against D-sorbitol synchronized ring stage of chloroquine-resistant Plasmodium falciparum W2 assessed as parasite growth inhibition measured after 48 hrs by YOYO-1 dye based FACSort flow cytometry analysis; assay type: functional, organism-based; details: W2, 48 h
Plasmodium falciparum [3] = assay: Antiplasmodial activity against sorbitol synchronized CQ-resistant Plasmodium falciparum W2 assessed as parasite growth inhibition after 48 hrs by SYBR Green I-based fluorescence assay; details: W2, 48 h
Heme [4] = assay: Binding affinity to monomeric heme assessed as decrease in band intensity in HEPES buffer in aqueous DMSO solution at pH 7.4 by UV-vis spectrophotometric titration analysis
How it was run: (§1)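 Monomeric hemin (12 μM) in 40% DMSO with 0.02 M HEPES, pH 7.4, was titrated with compound at 0–18 μM. The drop in the 401 nm monomeric-heme band was followed by UV-vis. Log K was obtained by nonlinear least-squares fitting of the titration curves. A DMSO solvent control was included.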

Heme [5] = assay: Binding affinity to monomeric heme assessed as decrease in band intensity in MES buffer in aqueous DMSO solution at pH 5.6 by UV-vis spectrophotometric titration analysis
How it was run: (§2)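 Monomeric hemin (12 μM) in aqueous DMSO with 0.02 M MES, pH 5.6, was titrated with compound at 0–16 μM. Loss of the 401 nm monomeric-heme absorbance was monitored by UV-vis. Binding constant (log K) came from nonlinear least-squares fitting of the titration curves, with a DMSO solvent control.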

Heme [6] = assay: Binding affinity to monomeric heme assessed as binding constant in HEPES buffer in aqueous DMSO solution at pH 7.4 by UV-vis spectrophotometric titration analysis; how it was run: as §1
Plasmodium falciparum [7] = assay: Potency index, ratio of chloroquine IC50 to compound IC50 for antiplasmodial activity against D-sorbitol synchronized ring stage of chloroquine-resistant Plasmodium falciparum W2 assessed as parasite growth inhibition measured after 48 hrs by YOYO-1 dye based FACSort flow cytometry analysis; assay type: functional
Heme [8] = assay: Binding affinity to monomeric heme assessed as binding constant in MES buffer in aqueous DMSO solution at pH 5.6 by UV-vis spectrophotometric titration analysis; how it was run: as §2
Heme [9] = assay: Binding affinity to monomeric heme assessed as heme-compound complex formation by measuring shifting and broadening of the peaks by 1H-NMR analysis
Heme [10] = assay: Binding affinity to monomeric heme assessed as heme-compound complex formation at 1:1 ratio in aqueous DMSO solution at 5 micromol by mass spectrometry analysis

Row | Compound | IC50 (Vero) [µM] | selectivity ratio [1] | IC50 (Plasmodium falciparum [2]) [µM] | also measured
1 | O=C1c2cccc3c(N4CCN(CCO)CC4)ccc(c23)C(=O)N1CCNc1ccnc2cc(Cl)ccc12 | 45.2 | 1100 | 0.0411 | 
2 | O=C1c2cccc3c(N4CCN(CCO)CC4)ccc(c23)C(=O)N1CCCCNc1ccnc2cc(Cl)ccc12 | 31.9 | 1580 | 0.0201 | 
3 | O=C1c2cccc3c(Br)ccc(c23)C(=O)N1CCCCCCCCNc1ccnc2cc(Cl)ccc12 | 177 | 315 | 0.562 | 
4 | O=C1OC(=O)c2cccc3cccc1c23 [1,8-NAPHTHALIC ANHYDRIDE] | 505 |  | > 10 | 
5 | O=C1c2cccc3c(N4CCOCC4)ccc(c23)C(=O)N1CCCCCCCCNc1ccnc2cc(Cl)ccc12 | 175 | 44.1 | 3.97 | 
6 | O=C1c2cccc3cccc(c23)C(=O)N1CCCCCCCCNc1ccnc2cc(Cl)ccc12 | 206 | 576 | 0.357 | 
7 | O=C1c2cccc3cccc(c23)C(=O)N1CCCCNc1ccnc2cc(Cl)ccc12 | 7.58 | 186 | 0.0407 | 
8 | O=C1c2cccc3c(N4CCN(CCO)CC4)ccc(c23)C(=O)N1CCCCCCCCNc1ccnc2cc(Cl)ccc12 | 171 | 797 | 0.215 | 
9 | O=C1c2cccc3c(N4CCN(CCO)CC4)ccc(c23)C(=O)N1CCCCCCNc1ccnc2cc(Cl)ccc12 | 13.1 | 109 | 0.12 | 
10 | O=C1c2cccc3c(Br)ccc(c23)C(=O)N1CCCCNc1ccnc2cc(Cl)ccc12 | 13.9 | 262 | 0.0533 | 
11 | O=C1c2cccc3c(N4CCOCC4)ccc(c23)C(=O)N1CCNc1ccnc2cc(Cl)ccc12 | 26.8 | 221 | 0.121 | 
12 | O=C1OC(=O)c2ccc(Br)c3cccc1c23 | 361 |  | > 10 | 
13 | O=C1c2cccc3c(N4CCOCC4)ccc(c23)C(=O)N1CCCNc1ccnc2cc(Cl)ccc12 | 69 | 1030 | 0.0669 | 
14 | O=C1c2cccc3cccc(c23)C(=O)N1CCCCCCNc1ccnc2cc(Cl)ccc12 | 218 | 560 | 0.39 | 
15 | O=C1c2cccc3c(N4CCCCC4)ccc(c23)C(=O)N1CCCCCCNc1ccnc2cc(Cl)ccc12 | 185 | 1420 | 0.13 | 
16 | O=C1c2cccc3c(N4CCOCC4)ccc(c23)C(=O)N1CCCCCCNc1ccnc2cc(Cl)ccc12 | 184 |  | 0.0842 | 
17 | O=C1c2cccc3c(N4CCCCC4)ccc(c23)C(=O)N1CCCCCCCCNc1ccnc2cc(Cl)ccc12 | 176 | 401 | 0.438 | 
18 | O=C1c2cccc3c(N4CCOCC4)ccc(c23)C(=O)N1CCCCNc1ccnc2cc(Cl)ccc12 | 12.5 | 52.6 | 0.237 | 
19 | O=C1c2cccc3c(Br)ccc(c23)C(=O)N1CCCNc1ccnc2cc(Cl)ccc12 | 10.7 | 179 | 0.0597 | 
20 | O=C1c2cccc3c(N4CCCCC4)ccc(c23)C(=O)N1CCNc1ccnc2cc(Cl)ccc12 | 126 | 851 | 0.149 | 
21 | O=C1c2cccc3cccc(c23)C(=O)N1CCNc1ccnc2cc(Cl)ccc12 | 249 | 4440 | 0.056 | 
22 | O=C1c2cccc3c(Br)ccc(c23)C(=O)N1CCCCCCNc1ccnc2cc(Cl)ccc12 | 186 | 1150 | 0.162 | 
23 | CC(C)[C@@H](C(=O)N[C@H](Cc1ccccc1)[C@@H](O)CN1CCN(Cc2ccc(Br)cc2)CC1)N1C(=O)c2ccccc2C1=O |  |  |  | IC50 (Plasmodium falciparum [3]): 3.01 µM
24 | O=C1c2cccc3c(Br)ccc(c23)C(=O)N1CCNc1ccnc2cc(Cl)ccc12 | 7.79 | 147 | 0.053 | 
25 | O=C1c2cccc3c(N4CCCCC4)ccc(c23)C(=O)N1CCCCNc1ccnc2cc(Cl)ccc12 | 33.8 | 352 | 0.0961 | 
26 | O=C1c2cccc3c(N4CCCCC4)ccc(c23)C(=O)N1CCCNc1ccnc2cc(Cl)ccc12 | 200 | 3910 | 0.0512 | 
27 | O=C1c2cccc3c(N4CCN(CCO)CC4)ccc(c23)C(=O)N1CCCNc1ccnc2cc(Cl)ccc12 | 64.8 | 4190 | 0.0154 | Activity (Heme [4]): Active; Activity (Heme [5]): Active; log K (Heme [6]): 6.33; Ratio IC50 (Plasmodium falciparum [7]): 15; log K (Heme [8]): 6.06; Activity (Heme [9]): Active; Activity (Heme [10]): Active
28 | O=C1c2cccc3cccc(c23)C(=O)N1CCCNc1ccnc2cc(Cl)ccc12 | 3.14 | 21.4 | 0.147 | 
